V-ATPase pH = regulators of yeast V-ATPase proton pumping, primary screen, pHLuorin cytosolic pH fluorescence; S. cerevisiae; 350,000 compounds, 0.37% hits; response, % at 10 µM; in the data active means response mostly above about 7.3%, no sharp cut-off; inactive means mostly below about 5.4%; further: actives read high
Hep lipid drop = inhibitors of hepatocyte lipid droplet formation, primary screen, imaging, high-throughput imaging, BODIPY stain; AML12 mouse hepatocytes, oleate lipid droplets; inhibition, % at 6.5 µM; 240,000 compounds, 0.4% hits;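 active means lipid droplet intensity inhibited by at least 50%, with more than 500 cells counted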
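System: AML12 hepatocytes (mouse). Probe or stimulus: oleic acid at 100 µM to induce lipid droplet formation. Times: overnight treatment with compound plus oleate. Detection: Image-based BODIPY and DAPI two-channel analysis. Evaluation: percent inhibition of filter-corrected integrated lipid droplet intensity per well.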
aDG glyco up = activators of alpha-DG glycosylation, primary screen, uHTS, Pro5-aDG cells, AlphaScreen. AID 624168, 2012. activation, % at 10 µM. alpha-DG glycosylation AlphaScreen (IIH6); 0% Pro5, 100% B10-LARGE cell signal. 360,000 compounds, 0.22% hits;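 active means activation of at least 8% versus controls, or a plate z-score of at least 8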;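 further: Pro5 are CHO cells carrying HIG-tagged alpha-DG that lacks glycosylation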
MPTP inh = mitochondrial permeability transition pore inhibitors, primary screen, biochemical, isolated mouse mitochondria, absorbance; 360,000 compounds, 1.4% hits; inhibition, % at 10 µM; Ca2+ swelling absorbance, 30 min;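 active means inhibition of 50% or more, scaled per plate between neutral and stimulator controls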
ADAM17 inh = ADAM17 inhibitors, primary screen, biochemical, QFRET; Disintegrin and metalloproteinase domain-containing protein 17 (Homo sapiens), P78536; recombinant ADAM17, EDANS/DABCYL FRET peptide cleavage; inhibition, % at 6.95 µM; 370,000 compounds, 0.83% hits; AID 720648, 2013;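 active means inhibition above the mean of compounds lying between control limits plus 3 SD, set per campaign, cut at about 8.5% in these data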
ADAM10 inh = human ADAM10 inhibitors, primary screen, biochemical, QFRET, HTS | Disintegrin and metalloproteinase domain-containing protein 10 (Homo sapiens), O14672 | recombinant ADAM10, EDANS/DABCYL FRET peptide cleavage, 3 h | inhibition, % at 7 µM | 370,000 compounds, 0.62% hits;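 active means inhibition above a per-campaign cutoff equal to the mean of compounds falling between control-based bounds plus 3 SD, cut at about 20% in these data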
Target sequence (O14672 214-748 limits assumed): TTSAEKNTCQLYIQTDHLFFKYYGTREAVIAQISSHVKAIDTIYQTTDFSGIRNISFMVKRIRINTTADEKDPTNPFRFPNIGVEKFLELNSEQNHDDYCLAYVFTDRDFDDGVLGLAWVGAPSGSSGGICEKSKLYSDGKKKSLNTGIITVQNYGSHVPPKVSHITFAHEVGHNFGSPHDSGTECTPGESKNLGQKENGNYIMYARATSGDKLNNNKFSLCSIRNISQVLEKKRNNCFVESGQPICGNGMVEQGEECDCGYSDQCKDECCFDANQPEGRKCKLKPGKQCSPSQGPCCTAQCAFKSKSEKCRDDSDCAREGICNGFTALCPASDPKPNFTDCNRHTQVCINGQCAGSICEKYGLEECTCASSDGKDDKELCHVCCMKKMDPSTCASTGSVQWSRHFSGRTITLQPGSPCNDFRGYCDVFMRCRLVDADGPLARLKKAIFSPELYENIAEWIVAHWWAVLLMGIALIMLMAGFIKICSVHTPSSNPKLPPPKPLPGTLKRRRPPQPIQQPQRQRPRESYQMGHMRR
ADAM10 confirm = human ADAM10 inhibitors, confirmation, biochemical, QFRET, triplicate; AID 743208, 2013; ADAM10 QFRET peptide cleavage, EDANS fluorescence; 2,100 compounds, 1% hits; inhibition, % at 6.95 µM; shares compounds with ADAM10 inh;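 active means inhibition above about 20% chosen separately for each screening run, limit read from the data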
ADAM17 ctr = ADAM17 inhibitors, counter-screen for ADAM10 exosite inhibitor project, biochemical, QFRET, high throughput; inhibition, % at 6.95 µM; shares compounds with ADAM10 inh; ADAM17 QFRET peptide cleavage, EDANS fluorescence; 2,100 compounds, 0.5% hits;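 active means mean triplicate inhibition above the solvent-only control wells' mean plus 3 SD, cut at about 12% in these data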
Hits are given with their value; i = inactive; nt = no result given. Hits are enriched below; roughly 3.1% of the tested compounds scored in any of these assays.

SMILES | V-ATPase pH | Hep lipid drop | aDG glyco up | MPTP inh | ADAM17 inh | ADAM10 inh | ADAM10 confirm | ADAM17 ctr
Cn1cc(CN2CCCC(C(=O)c3ccc(-c4ccccc4)cc3)C2)cn1 (stereo unspecified) | i | i | i | i | i | i | nt | nt
CN1C(=O)c2cc(NC(=O)Nc3ccccc3F)ccc2OC[C@H]2O[C@@H](CC(=O)NCc3ccc(-c4ccccc4)cc3)CC[C@@H]21 | nt | nt | nt | nt | i | 30 | 22 | i
O=C(NC1CCCCN(Cc2cccc(F)c2)C1=O)c1ccc2ccccc2c1 (stereo unspecified) | nt | nt | nt | nt | i | i | nt | nt
C=CCN(CC(=O)Nc1c(C)cccc1CC)C(=O)SCCC | i | i | i | i | i | i | nt | nt
COC(=O)C1=C(C)N(Cc2ccc(Cl)cc2)C(=S)NC1c1cccc(OC)c1 (stereo unspecified) | nt | nt | nt | nt | i | 22 | i | i
COC(=O)[C@]12C[C@H](CC(=O)NCc3ccc(OC)c(OC)c3)C(=O)N(Cc3cccc4ccccc34)C1=C[C@H](C1CCCC1)O[C@@H]2C | nt | nt | nt | nt | i | 24 | i | i
COC(=O)[C@]12C[C@H](CC(=O)N3CCN(C(=O)c4ccco4)CC3)C(=O)N(Cc3cccc4ccccc34)C1=C[C@H](C1CCCC1)O[C@@H]2C | nt | nt | nt | nt | i | 21 | i | i
Cc1ccc(C)c(NC(=O)CN(C)C(=O)Cc2ccc(Cl)cc2Cl)c1 | i | i | i | i | i | i | nt | nt
C=C(C)COc1ccc(-c2[nH]ncc2Oc2ccc(OC)cc2)c(O)c1 | i | i | i | i | i | 21 | i | i
O=S(=O)(c1ccccc1)n1c(CN2CCOCC2)nc2ccccc21 | nt | nt | nt | nt | i | i | nt | nt
COc1nc2ccccc2nc1N1CCN(Cc2ccc3c(c2)OCO3)CC1 | i | i | i | i | i | i | nt | nt
CSc1ccc(CSCC(=O)N2CCN(S(=O)(=O)c3ccc(C)cc3C)CC2)cc1 | i | nt | i | i | i | 24 | i | i
Cc1ccc(NC(=S)NC(NC(=O)N(C)C)C(Cl)(Cl)Cl)cc1 (stereo unspecified) | i | i | i | i | i | i | nt | nt
CCOc1cc(C(=O)NCC(C)(C)CNC(=O)c2cc(OCC)c(OCC)c(OCC)c2)cc(OCC)c1OCC | i | nt | i | i | i | 21 | i | i
CC(=O)N(c1ccc2oc(=O)sc2c1)S(=O)(=O)c1cccs1 | i | nt | i | i | i | i | nt | nt
CCOC(=O)[C@@H]1[C@H]2COc3ccc(Br)cc3[C@H]2N2C(=O)N(c3cccc(F)c3)C(=O)[C@]12C | i | i | i | i | i | 20 | i | i
O=C1C[C@@H](c2ccccc2)N=C2N(Cc3ccc4c(c3)OCO4)C/C(=C/c3ccccc3)N12 | nt | nt | nt | nt | i | i | nt | nt
CC(=O)Nc1ccc(C(=O)N2CCCCC2c2cc(C(=O)Nc3cccc4c3CCCC4)no2)cc1 (stereo unspecified) | nt | nt | i | i | i | i | nt | nt
COCCN1C(=O)N(c2cccc(C)c2)C(=O)C1CC(=O)Nc1ccc(OC)cc1 (stereo unspecified) | i | i | i | i | i | 20 | i | i
CCOc1ccccc1NC(=S)N1C2CCC1CC(NC(=O)NC13CC4CC(CC(C4)C1)C3)C2 (stereo unspecified) | i | nt | i | i | i | 33 | i | i
C[C@@H]1[C@H](c2ccccc2)OC(O)([C@H](Cc2ccccc2)NC(=O)OC(C)(C)C)CN1C (stereo partly specified) | nt | nt | nt | nt | i | i | nt | nt
CC(C)(C)OC(=O)NCCCCCNC(=O)c1[nH]cnc1C(=O)N[C@@H](CCCCNC(=O)OC(C)(C)C)C(=O)OC(C)(C)C | i | i | i | i | nt | nt | nt | nt
CCCCCN(C(=O)CCc1cn(CCCCC)c2ccccc12)c1ccc(Oc2cccnc2)cc1 | nt | nt | nt | nt | i | i | nt | nt
COc1ccc2c(c1)OC[C@H]1[C@H]2N2C(=O)CN(Cc3ccc(C)cc3)C(=O)[C@@]2(C)[C@H]1c1ccccc1 | i | nt | i | i | i | 20 | i | i
COCCN1CCC(CNCc2cn[nH]c2-c2ccc(C)c(C)c2)C1 (stereo unspecified) | i | i | i | i | i | i | nt | nt
SMILES | V-ATPase pH | Hep lipid drop | aDG glyco up | MPTP inh | ADAM17 inh | ADAM10 inh | ADAM10 confirm | ADAM17 ctr
COc1cc(C(C)=O)ccc1OCC(O)CN(CCO)Cc1ccccc1 (stereo unspecified) | i | i | i | i | i | i | nt | nt
Cn1c(=O)c(=O)n(C)c2cc(S(=O)(=O)N3CCN(CCO)CC3)ccc21 | nt | nt | nt | nt | i | i | nt | nt
CCCCOCCCNC(=O)C[C@H]1C[C@@]2(C(=O)OC)C(=C[C@H](C(C)(C)C)O[C@@H]2C)N(Cc2cccc3ccccc23)C1=O | nt | nt | nt | nt | i | 21 | i | i
C=CCC[C@@H](Cc1ccc(F)cc1)C(=O)OC[C@@H]1CCCN1C(=O)[C@@H](CC=C)CC(=O)N(CCO)Cc1ccccc1 | i | nt | i | i | i | 21 | i | i
C=CCC[C@@H](Cc1ccc(F)cc1)C(=O)OC[C@H]1CCCN1C(=O)[C@@H](CC=C)CC(=O)N[C@H](CO)Cc1ccccc1 | i | nt | i | i | i | 21 | i | i
CCOC(=O)[C@]12CCC=C1N(Cc1ccc(Cl)cc1Cl)C(=O)[C@H](CC(=O)NCc1ccc(OC)c(OC)c1)C2 | nt | nt | i | i | i | 20 | i | i
COc1ccccc1-c1nnc(SC(C(=O)c2c[nH]c3ccccc23)c2ccccc2)n1C (stereo unspecified) | i | i | i | i | i | 23 | i | i
Cc1cccc(NC(=O)c2ccc(C3SCC(=O)N3CCc3ccccc3)cc2)c1C (stereo unspecified) | i | i | i | i | i | 21 | i | i
COCCN=c1scc(-c2ccco2)n1/N=C/c1ccc(O)c(O)c1O | i | i | i | i | i | i | nt | nt
COc1ccc(NC(=O)c2oc3ccccc3c2NC(=O)C2CC2)cc1 | i | nt | i | i | i | i | nt | nt
C[C@]12C(=O)N(c3ccc(Br)cc3)C(=O)N1[C@@H]1c3ccccc3OC[C@@H]1[C@H]2c1ccccc1 | i | i | i | i | i | 23 | i | i
CC(=O)c1ccc(OCC(=O)N2CCN(S(=O)(=O)c3ccc(C)cc3C)CC2)cc1 | i | i | i | i | i | 84 | i | i
O=C(CCc1ccccc1)N[C@H]1/C(=N/O)CCC[C@]12C(=O)N(Cc1ccccc1)c1ccccc12 | nt | nt | nt | nt | i | i | nt | nt
COc1ccc(-n2c(Cc3cccn3C)nnc2SCC(=O)Nc2ccc(Cl)cc2)cc1 | i | i | i | i | i | 86 | i | i
